Experimental data taken from paper PMC9008867 (Therapeutic Advances in Medical Oncology, 2022).
Values joined by “and” are separate entries in the source; they are usually repeats but may differ in a detail not shown here. Equal entries are not always repeated. Where two headings read alike, the source gives them in different places.

Key:
[1] = cited from earlier work
[2] = test system: Asian patients with advanced or metastatic malignancies; test: Adverse events; type: in vivo, human; conditions: Schedule 1; patients n (%)
Procedure, shortened: (§1)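 Test compound given orally by schedule. Schedule 1: Mon/Thu, 28-day cycle. Schedule 2: Mondays weekly, 28-day cycle. Schedule 3: Mon/Wed for 2 of 3 weeks, 21-day cycle. Schedule 4: Mon/Wed/Fri, 28-day cycle. All patients received anorexia/nausea prophylaxis. AEs were recorded up to 30 days after the last dose and graded every 2 weeks for cycles 1–2, then every 4 weeks.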

tumour biopsies = test: Immunohistochemistry of paired pretreatment and ontreatment tumour biopsies; type: in vivo, human
Procedure, shortened: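 Paired pretreatment and on-treatment tumour biopsies came from six consenting dose-escalation patients. IHC covered […], Ki67 for proliferation, and ApopTag and cleaved caspase 3 for apoptosis.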

[3] = test system: metastatic triple-negative breast cancer; conditions: 10 heavily pretreated patients; cited from earlier work
[4] = test system: human melanoma cell lines; conditions: cited from earlier work
[5] = test system: Asian patients with advanced or metastatic malignancies; type: in vivo, human
[6] = test system: Asian patients with advanced or metastatic malignancies; test: Adverse events; type: in vivo, human; conditions: Schedule 4; patients n (%)
Procedure, shortened: as §1

leukocytes = conditions: cited from earlier work
[7] = test system: advanced or metastatic malignancies; test: Antitumour response; type: in vivo, human
Procedure, shortened: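 Solid tumours were imaged by CT or MRI and scored by RECIST 1.1. NHL was scored by IWG criteria; CTCL by consensus criteria with mSWAT skin scoring plus nodes, blood and viscera. Response was documented at least once at 8 weeks, then every two cycles. Evaluable patients had ≥1 dose and ≥1 postbaseline scan. Expansion dosing: flat 60 mg on days 1, 4, 8, 11 of 21-day cycles.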

colorectal cancer = test: Exploratory PFS subgroup analysis in advanced colorectal cancer patients; type: in vivo, human
[8] = Caucasian patients, 39 mg/m^2, n = 9
[9] = after 6 weeks of treatment vs baseline, lymphoma, thymoma, colorectal carcinoma
[10] = expansion phase, with drug holiday and pre-emptive antiemetic regimen
[11] = all dose levels, 74 evaluable patients
[12] = phase 1b expansion cohort, 35 evaluable patients

In the case of O=C(/C=C\n1cnc(-c2cc(C(F)(F)F)cc(C(F)(F)F)c2)n1)NNc1cnccn1 [selinexor], the AUC0-48 [1, 8] is given as 5829 ± 1587 ng·h/mL, the Cmax [1, 8] is given as 553 ± 238 ng/mL and the Mean half-life ([1]; study KCP-330-002) is given as ~ 6 h. For the same compound, the “Anaemia, Any grade” value [2] was 1 (16.6) %, the “Anorexia, Any grade” value [2] was 4 (66.6) % and the “Dehydration, Any grade” value [2] was 1 (16.6) %. For the same compound, the “Diarrhoea, Any grade” value [2] was 2 (33.3) %, the “Fatigue, Any grade” value [2] was 6 (100) % and the “Hypokalaemia, Any grade” value [2] was 2 (33.3) %. For the same compound, the “Hypomagnesemia, Any grade” value [2] was 1 (16.6) %, the “Hyponatremia, Any grade” value [2] was 6 (100) % and the “Nausea, Any grade” value [2] was 1 (16.6) %. For the same compound, the “Thrombocytopenia, Any grade” value [2] was 2 (33.3) %, the “Vomiting, Any grade” value [2] was 1 (16.6) % and the “Weight loss, Any grade” value [2] was 1 (16.6) %. For the same compound, the “apoptosis in tumour samples (IHC)” value (tumour biopsies; [9]) was “increase”, the “proliferation in tumour samples (IHC)” value (tumour biopsies; [9]) was “marked decrease” and the “XPO1 cargo protein p53 localization in tumour sections” value (tumour biopsies; patient with NSCLC) was “nuclear accumulation”. For the same compound, the objective responses [3] was “did not result in any objective responses”, the PD-L1 gene expression [4] was “induced” and the tolerability ([5]; 60 mg twice a week, 2 out of 3 weeks, Asian patients) was “well tolerated”. For the same compound, the “Grade 3 fatigue” value ([5]; dose expansion phase) was 8%, the “grade 3 or 4 anaemia” value ([5]; dose expansion phase) was 2% and the “grade 3 or 4 hyponatremia” value ([5]; dose expansion phase) was 23%. The “grade 3 or 4 thrombocytopenia” value ([5]; dose expansion phase) was 5%, the “grade 3 or 4 vomiting” value ([5]; dose expansion phase) was 5% and the “patients with grade 3 or 4 cytopenias” value ([5]; expansion phase) was “less than 3%”. The “grade 3 or more nausea” value [5, 10] was “no grade 3 or more nausea”, the incidence of nausea [5, 10] was 30% and the deaths ([5]; phase 1b expansion cohort, none attributed to the study drug) was “Five”. For the same compound, the “Abdominal discomfort, Any grade” value ([5]; phase 1b, patients n (%)) was 5 (13.15) %, the “Abdominal discomfort, G1/G2” value ([5]; phase 1b, patients n (%)) was 4 (10.52) % and the “Abdominal discomfort, G3/G4” value ([5]; phase 1b, patients n (%)) was 1 (2.63) %. For the same compound, the “Abdominal distension, Any grade” value ([5]; phase 1b, patients n (%)) was 1 (2.63) %, the “Abdominal distension, G3/G4” value ([5]; phase 1b, patients n (%)) was 1 (2.63) % and the “Abnormal thyroid function, Any grade” value ([5]; phase 1b, patients n (%)) was 2 (5.26) %. The “Abnormal thyroid function, G1/G2” value ([5]; phase 1b, patients n (%)) was 2 (5.26) %, the “Acute kidney injury, Any grade” value ([5]; phase 1b, patients n (%)) was 1 (2.63) % and the “Acute kidney injury, G1/G2” value ([5]; phase 1b, patients n (%)) was 1 (2.63) %. For the same compound, the “Anaemia, Any grade” value ([5]; phase 1b, patients n (%)) was 6 (15.78) %, the “Anorexia, Any grade” value ([5]; phase 1b, patients n (%)) was 18 (47.36) % and the “Ascites, Any grade” value ([5]; phase 1b, patients n (%)) was 2 (5.26) %. The “Asthenia, Any grade” value ([5]; phase 1b, patients n (%)) was 1 (2.63) %, the “Back pain, Any grade” value ([5]; phase 1b, patients n (%)) was 2 (5.26) % and the “Blurring of vision, Any grade” value ([5]; phase 1b, patients n (%)) was 3 (7.89) %. The “Blurring of vision, G1/G2” value ([5]; phase 1b, patients n (%)) was 3 (7.89) %, the “Constipation, Any grade” value ([5]; phase 1b, patients n (%)) was 6 (15.78) % and the “Cough, Any grade” value ([5]; phase 1b, patients n (%)) was 2 (5.26) %. For the same compound, the “Dehydration, Any grade” value ([5]; phase 1b, patients n (%)) was 2 (5.26) %, the “Diarrhoea, Any grade” value ([5]; phase 1b, patients n (%)) was 10 (26.31) % and the “Dysgeusia, Any grade” value ([5]; phase 1b, patients n (%)) was 12 (31.57) %. The “Dyspnoea/Shortness of breath, Any grade” value ([5]; phase 1b, patients n (%)) was 2 (5.26) %, the “Dyspnoea/Shortness of breath, G1/G2” value ([5]; phase 1b, patients n (%)) was 2 (5.26) % and the “Fever, Any grade” value ([5]; phase 1b, patients n (%)) was 2 (5.26) %. The “Giddiness, Any grade” value ([5]; phase 1b, patients n (%)) was 3 (7.89) %, the “Hyperglycaemia, Any grade” value ([5]; phase 1b, patients n (%)) was 2 (5.26) % and the “Hypersalivation, Any grade” value ([5]; phase 1b, patients n (%)) was 1 (2.63) %. For the same compound, the “Hyperuricaemia, Any grade” value ([5]; phase 1b, patients n (%)) was 1 (2.63) %, the “Hypocalcaemia, Any grade” value ([5]; phase 1b, patients n (%)) was 1 (2.63) % and the “Hypokalaemia, Any grade” value ([5]; phase 1b, patients n (%)) was 7 (18.42) %. For the same compound, the “Hypomaganesemia, Any grade” value ([5]; phase 1b, patients n (%)) was 3 (7.89) %, the “Hyponatremia, Any grade” value ([5]; phase 1b, patients n (%)) was 20 (52.63) % and the “Hypophosphataemia, Any grade” value ([5]; phase 1b, patients n (%)) was 5 (13.15) %. The “Increased creatinine, Any grade” value ([5]; phase 1b, patients n (%)) was 2 (5.26) %, the “Increased creatinine, G1/G2” value ([5]; phase 1b, patients n (%)) was 2 (5.26) % and the “Lethargy, Any grade” value ([5]; phase 1b, patients n (%)) was 1 (2.63) %. The “Loss of Appetite, Any grade” value ([5]; phase 1b, patients n (%)) was 8 (21.05) %, the “Mood swing, Any grade” value ([5]; phase 1b, patients n (%)) was 1 (2.63) % and the “Mucositis, Any grade” value ([5]; phase 1b, patients n (%)) was 2 (5.26) %. For the same compound, the “Nausea, Any grade” value ([5]; phase 1b, patients n (%)) was 12 (31.57) %, the “Peripheral neuropathy, Any grade” value ([5]; phase 1b, patients n (%)) was 2 (5.26) % and the “Peripheral neuropathy, G1/G2” value ([5]; phase 1b, patients n (%)) was 2 (5.26) %. For the same compound, the “Pneumonia, Any grade” value ([5]; phase 1b, patients n (%)) was 1 (2.63) %, the “Pulmonary embolism, Any grade” value ([5]; phase 1b, patients n (%)) was 1 (2.63) % and the “Pulmonary embolism, G1/G2” value ([5]; phase 1b, patients n (%)) was 1 (2.63) %. For the same compound, the “Raised amylase/lipase, Any grade” value ([5]; phase 1b, patients n (%)) was 1 (2.63) %, the “Raised amylase/lipase, G1/G2” value ([5]; phase 1b, patients n (%)) was 1 (2.63) % and the “Raised amylase/lipase, G3/G4” value ([5]; phase 1b, patients n (%)) was 1 (2.63) %. The “Reflux, Any grade” value ([5]; phase 1b, patients n (%)) was 1 (2.63) %, the “Rt buttock pain, Any grade” value ([5]; phase 1b, patients n (%)) was 1 (2.63) % and the “Rt leg pain, Any grade” value ([5]; phase 1b, patients n (%)) was 1 (2.63) %. For the same compound, the “Thrombocytopenia, Any grade” value ([5]; phase 1b, patients n (%)) was 6 (15.78) %, the “Transaminitis, Any grade” value ([5]; phase 1b, patients n (%)) was 3 (7.89) % and the “URTI, Any grade” value ([5]; phase 1b, patients n (%)) was 1 (2.63) %. For the same compound, the “Urinary retention, Any grade” value ([5]; phase 1b, patients n (%)) was 1 (2.63) %, the “Vomiting, Any grade” value ([5]; phase 1b, patients n (%)) was 8 (21.05) % and the “Weight loss, Any grade” value ([5]; phase 1b, patients n (%)) was 6 (15.78) %. For the same compound, the “Abdominal discomfort, Any grade” value [6] was 2 (18.18) %, the “Abdominal discomfort, G1/G2” value [6] was 2 (18.18) % and the “Anaemia, Any grade” value [6] was 3 (27.27) %. For the same compound, the “Anorexia, Any grade” value [6] was 5 (45.45) %, the “Cataract, Any grade” value [6] was 1 (9.09) % and the “Diarrhoea, Any grade” value [6] was 4 (36.36) %. For the same compound, the “Dysgeusia, Any grade” value [6] was 2 (18.18) %, the “Dyspnoea/Shortness of breath, Any grade” value [6] was 3 (27.27) % and the “Dyspnoea/Shortness of breath, G1/G2” value [6] was 2 (18.18) %. The “Dyspnoea/Shortness of breath, G3/G4” value [6] was 1 (9.09) %, the “Fatigue, Any grade” value [6] was 11 (100) % and the “Hypocalcaemia, Any grade” value [6] was 1 (9.09) %. The “Hypokalaemia, Any grade” value [6] was 1 (9.09) %, the “Hypomagnesemia, Any grade” value [6] was 3 (27.27) % and the “Hyponatremia, Any grade” value [6] was 10 (90.90) %. For the same compound, the “Hypophosphatemia, Any grade” value [6] was 1 (9.09) %, the “Nausea, Any grade” value [6] was 2 (18.18) % and the “Neutropenia, Any grade” value [6] was 1 (9.09) %. The “Thrombocytopenia, Any grade” value [6] was 6 (54.54) %, the “Vomiting, Any grade” value [6] was 2 (18.18) % and the “Weight loss, Any grade” value [6] was 3 (27.27) %. The “PD-1 and CTLA4 gene expression” value (leukocytes) was “increase”, the “patients with prolonged stable disease of more than 12 weeks” value [7, 11] was 10 and the “prolonged stable disease of more than 12 weeks” value [7, 11] was 13.5% and 13%. The “patients with confirmed partial response” value ([7]; all dose levels, 74 evaluable, two DLBCL, one Hodgkin's lymphoma, one thymoma) was “four”, the “at least stable disease or better as best response” value [7, 12] was 37.1% and the “patients with at least stable disease or better as best response” value [7, 12] was 13. For the same compound, the “patients with prolonged stable disease of more than 12 weeks” value ([7]; phase 1b expansion cohort, all colorectal cancer) was “four”, the “objective response (confirmed complete and partial response rate)” value ([7]; whole study) was 8% and the “HR for PFS” value (colorectal cancer; RAS/PIK3CA pathway mutation vs wild-type, p = 0.09, log-rank) was 0.58 (0.25–1.32). The “median PFS” value (colorectal cancer; colorectal cancer patients with a RAS/PIK3CA pathway mutation) was 86 days, the “median PFS” value (colorectal cancer; colorectal cancer patients, RAS/PIK3CA wild-type) was 50 days and the PFS (colorectal cancer; one heavily pretreated colorectal cancer patient with BRAF V600E somatic mutation) was 129 days.
